Experimental data: ChEMBL document CHEMBL1131445, “Evaluation of dynamic polar molecular surface area as predictor of drug absorption: comparison with other computational and experimental predictors” (J Med Chem, 1998)

What was measured:
[1] = Dissociation constant of the compound; assay type: physicochemical
[2] = Distribution coefficient measured in Octanol/buffer (0.15 M KCl); assay type: physicochemical
Procedure, shortened: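 Dual-phase titration at 25 °C: 1–2 mg sample plus 1.0 mL n-octanol in 10–15 mL water with 0.15 M KCl. Acidified to pH 2 (0.5 M HCl), then titrated with 0.5 M KOH to pH 11 under nitrogen. log P came from the pKa–pKa' shift via nonlinear regression of difference curves; log D refers to pH 7.4.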

Homo sapiens = species: Homo sapiens; experiment: Mono layer permeability of human intestinal Caco-2 cells; assay type: ADME, cell-based
Procedure, shortened: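 Caco-2 cells at passage 93–105, seeded on polycarbonate filter inserts (0.45 μm pores) and grown 22–32 days. Drug at 1–2 mM final in HBSS with 25 mM Hepes, pH 7.4, added donor side; 37 °C, low and high stirring. Receiver sampled every 4–40 min for HPLC, under sink conditions. Pc derived from Papp across stirring rates, free of the aqueous boundary layer.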

SMILES	pKa [1]	logD [2]	Pc (Homo sapiens)
O=C(NCCNCC(O)COc1ccc(CCOCCOCC2CC2)cc1)N1CCC(O)CC1 (configuration not stated)	8.5	-0.1	0.104 ×10⁻⁶ cm/s
CCC(=O)Nc1ccc(OCC(O)CNC(C)C)cc1 (configuration not stated)	9.5	-1.08	6.03 ×10⁻⁶ cm/s
CC(C)NCC(O)COc1cccc2[nH]ccc12 (configuration not stated) [PINDOLOL]	9.7	-0.55	54.7 ×10⁻⁶ cm/s
CC(C)NCC(O)COc1ccc(NC=O)cc1 (configuration not stated)	9.5	-1.56	3.75 ×10⁻⁶ cm/s
C=CCc1ccccc1OCC(O)CNC(C)C (configuration not stated) [ALPRENOLOL]		0.85	242 ×10⁻⁶ cm/s
COCCc1ccc(OCC(O)CNC(C)C)cc1 (configuration not stated) [METOPROLOL]		-0.42	91.9 ×10⁻⁶ cm/s
C=CCOc1ccccc1OCC(O)CNC(C)C (configuration not stated) [OXPRENOLOL]	9.5	0.08	119.6 ×10⁻⁶ cm/s
CC(=O)Nc1ccc(OCC(O)CNC(C)C)cc1 (configuration not stated) [PRACTOLOL]	9.5	-1.31	3.46 ×10⁻⁶ cm/s
